Measured values collected from several papers.
Lines come from different studies, so protocols differ.
Target: Serine/threonine-protein kinase RIO2 (RIOK2, Homo sapiens, UniProt Q9BVS4)

FC(F)(F)Oc1cccc(-c2cnc3ccc(-c4ccncc4)nn23)c1
remaining binding (binding, competition with immobilised ligand; 5 µM): 7.7%

CN(c1nccc(-c2cnn3ncccc23)n1)C1CC1
remaining binding (binding; 1 µM): 99%

COc1cnc(Nc2cccc(S(N)(=O)=O)c2)nc1N1CCN(c2ccccc2)C(=O)C1
remaining binding (binding, competition with immobilised ligand; 1 µM): 100%

N[C@@H]1CCN(c2nccc(-c3cnn4ncccc34)n2)C1
remaining binding (binding; 1 µM): 37%

CNC(=O)Nc1ccc2c(c1)[C@@]1(CC2)OC(=O)N(CC(=O)N(Cc2ccc(F)cc2)[C@@H](C)C(F)(F)F)C1=O
remaining binding (cell-free assay, competition with immobilised ligand; 1 µM): 83%

O=C(c1ccc(Nc2ncc(Cl)c(-c3ccc(Cl)s3)n2)cc1)N1CCC(N2CCCC2)CC1
remaining binding (binding, competition with immobilised ligand; 1 µM): 49%

CC(=O)N1CCC(c2ccc(C(=O)NC3=NCCN3)cc2C(F)(F)F)CC1
remaining binding (cell-free assay, competition with immobilised ligand; 1 µM): 93%

C[C@@H]1CN(c2ccc3ncc(-c4ccc5[nH]nc(C6CC6)c5c4)n3n2)C[C@H](C)O1
remaining binding (binding, competition with immobilised ligand; 50 nM): 76%

O=C(Nc1c[nH]nc1C(=O)NC1CCNCC1)c1cc(F)cc(F)c1
remaining binding (binding, competition with immobilised ligand; 1 µM): 100%

CC(C)(O)c1cncc(-c2nc3ccc(F)cc3n2C2CC2)c1
remaining binding (cell-free assay, competition with immobilised ligand; 1 µM): 100%

N#Cc1ccccc1CSc1nnc2c(n1)[nH]c1ccccc12
remaining binding (binding, competition with immobilised ligand; 10 µM): 94%

O=C(NCCCN1CCOCC1)c1ccc(Nc2nccc(-c3cc4ccccc4s3)n2)cc1
remaining binding (binding, competition with immobilised ligand; 1 µM): 47%

CN(C)c1nccc(-c2cnn3ncccc23)n1
remaining binding (binding; 1 µM): 84%

CN(C)C(=O)Cn1cc(-c2nc([C@@](C)(c3ccc(-c4cnc(N)nc4)cc3)C3CC3)no2)cn1
remaining binding (cell-free assay, competition with immobilised ligand; 1 µM): 87%

C[C@@H](c1ccc(-n2cnc3c(N)ncnc32)cc1)N1CCc2nn(C)c(Cc3ccccc3)c2C1=O
remaining binding (binding, competition with immobilised ligand; 0.1 µM): 97%

CCS(=O)(=O)c1cc2cc(C[C@](O)(CC(C)(C)c3ccc(F)cc3C(N)=O)C(F)(F)F)[nH]c2cn1
remaining binding (cell-free assay, competition with immobilised ligand; 1 µM): 100%

COc1cnc(Nc2cccc(S(N)(=O)=O)c2)nc1N1CCN(c2ccccc2)CC1
remaining binding (binding, competition with immobilised ligand; 1 µM): 83%

O=C(c1ccc(Nc2ncc(Cl)c(-c3cc4ccccc4s3)n2)cc1)N1CCC(N2CCCC2)CC1
remaining binding (binding, competition with immobilised ligand; 1 µM): 40%

O=c1nc(-c2ccccn2)sc2ccccc12
remaining binding (binding, competition with immobilised ligand; 1 µM): 94%

C[C@H]1CCN(c2nccc(-c3cnn4ncccc34)n2)C1
remaining binding (binding; 1 µM): 90%

CC1=C(C#N)C(c2ccc3c(c2)c(NC(=O)c2ccccc2C)nn3C)C(C#N)=C(C)N1
remaining binding (cell-free assay, competition with immobilised ligand; 1 µM): 65%

COc1ccnn2ncc(-c3ccnc(N(C)C)n3)c12
remaining binding (binding; 1 µM): 63%

Nc1ncc2c(n1)-c1c([nH]c3ccc(C#CC4CC4)cc13)CCCC2
remaining binding (binding, competition with immobilised ligand; 1 µM): 77%
